Measurements as given in ChEMBL document CHEMBL5303300, “EUbOPEN Chemogenomics Library - Multiplex” (2023).
Where “and” joins values, the source holds several entries; their conditions need not be identical. Identical values can stand only once.

Test system: U2OS
Test: Multiplex assay against U2OS
Type: toxicity, cell-based
Conditions: human, number of replicates 2
How it was run: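 Live cells were stained at seeding with Hoechst33342, BioTracker Green Microtubule Cytoskeleton Dye, MitoTracker Red and Annexin V Alexa Fluor 680, then imaged on a CQ1 microscope at 37°C and 5% CO2 after compound addition. CellPathfinder machine-learning gating split cells into Hoechst high-intensity objects or normal cells. Normal cells were split into healthy, pyknosed or fragmented nuclei, and pyknosed cells into mitotic or apoptotic. Tubulin, mitochondrial-mass and membrane-permeability phenotypes are per cents of healthy-nucleus cells.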

[1] = 12 h, 1 µM, compound concentration 1 uM
[2] = 12 h, 10 µM, compound concentration 10 uM
[3] = 24 h, 1 µM, compound concentration 1 uM
[4] = 24 h, 10 µM, compound concentration 10 uM
[5] = 48 h, 1 µM, compound concentration 1 uM
[6] = 48 h, 10 µM, compound concentration 10 uM

With `COCCN1CCN(CCn2ccc(Nc3ncc4c(n3)-c3c(nn(C)c3-c3ccccc3)C[C@H]4C)n2)CC1` the “Population Apoptotic (%)” value [1] was 40% and 50%, the “Population Healthy Nuclei (%)” value [1] was 84% and 72% and the “Population Hoechst High Intensity Objects (%)” value [1] was 0%. For the same compound, the “Population Membrane Permeable-Phenotype (%)” value [1] was 1% and 5%, the “Population Mitochondria Different-Phenotype (%)” value [1] was 0% and the “Population Mitotic Cells (%)” value [1] was 59% and 50%. The “Population Normal (%)” value [1] was 100%, the “Population Pyknosed Nuclei (%)” value [1] was 11% and 7% and the “Population Tubulin-Different-Phenotype (%)” value [1] was 82% and 40%. For the same compound, the “Population Apoptotic (%)” value [2] was 46% and 63%, the “Population Fragmented Nuclei (%)” value [2] was 8% and 4% and the “Population Healthy Nuclei (%)” value [2] was 61% and 79%. The “Population Hoechst High Intensity Objects (%)” value [2] was 0%, the “Population Membrane Permeable-Phenotype (%)” value [2] was 6% and 7% and the “Population Mitochondria Different-Phenotype (%)” value [2] was 6% and 8%. The “Population Mitotic Cells (%)” value [2] was 53% and 36%, the “Population Normal (%)” value [2] was 100% and 99% and the “Population Pyknosed Nuclei (%)” value [2] was 30% and 16%. The “Population Tubulin-Different-Phenotype (%)” value [2] was 20% and 35%, the “Population Apoptotic (%)” value [3] was 58% and 83% and the “Population Fragmented Nuclei (%)” value [3] was 2% and 10%. The “Population Healthy Nuclei (%)” value [3] was 86% and 81%, the “Population Hoechst High Intensity Objects (%)” value [3] was 0% and the “Population Membrane Permeable-Phenotype (%)” value [3] was 0% and 7%. For the same compound, the “Population Mitochondria Different-Phenotype (%)” value [3] was 0% and 1%, the “Population Mitotic Cells (%)” value [3] was 41% and 16% and the “Population Normal (%)” value [3] was 100%. For the same compound, the “Population Pyknosed Nuclei (%)” value [3] was 11% and 8%, the “Population Tubulin-Different-Phenotype (%)” value [3] was 83% and 47% and the “Population Apoptotic (%)” value [4] was 86% and 70%. For the same compound, the “Population Fragmented Nuclei (%)” value [4] was 12% and 4%, the “Population Healthy Nuclei (%)” value [4] was 63% and 78% and the “Population Hoechst High Intensity Objects (%)” value [4] was 0%. The “Population Membrane Permeable-Phenotype (%)” value [4] was 5% and 4%, the “Population Mitochondria Different-Phenotype (%)” value [4] was 5% and 12% and the “Population Mitotic Cells (%)” value [4] was 13% and 29%. The “Population Normal (%)” value [4] was 100%, the “Population Pyknosed Nuclei (%)” value [4] was 23% and 16% and the “Population Tubulin-Different-Phenotype (%)” value [4] was 40% and 37%. The “Population Apoptotic (%)” value [5] was 58% and 45%, the “Population Fragmented Nuclei (%)” value [5] was 10% and 1% and the “Population Healthy Nuclei (%)” value [5] was 68% and 89%. The “Population Hoechst High Intensity Objects (%)” value [5] was 0%, the “Population Membrane Permeable-Phenotype (%)” value [5] was 9% and 1% and the “Population Mitochondria Different-Phenotype (%)” value [5] was 0%. The “Population Mitotic Cells (%)” value [5] was 41% and 54%, the “Population Normal (%)” value [5] was 100% and the “Population Pyknosed Nuclei (%)” value [5] was 21% and 8%. The “Population Tubulin-Different-Phenotype (%)” value [5] was 54% and 80%, the “Population Apoptotic (%)” value [6] was 88% and 91% and the “Population Fragmented Nuclei (%)” value [6] was 12% and 6%. The “Population Healthy Nuclei (%)” value [6] was 70% and 78%, the “Population Hoechst High Intensity Objects (%)” value [6] was 0% and the “Population Membrane Permeable-Phenotype (%)” value [6] was 10%. The “Population Mitochondria Different-Phenotype (%)” value [6] was 2% and 9%, the “Population Mitotic Cells (%)” value [6] was 11% and 8% and the “Population Normal (%)” value [6] was 100% and 99%. For the same compound, the “Population Pyknosed Nuclei (%)” value [6] was 16% and 14% and the “Population Tubulin-Different-Phenotype (%)” value [6] was 38% and 34%.

`C[C@@H](Oc1cc(-n2cnc3ccc(OC4CCN(C)CC4)cc32)sc1C(N)=O)c1ccccc1Cl` [GSK-579289A] was tested, and the “Population Apoptotic (%)” value [1] was 100% and 47%, the “Population Fragmented Nuclei (%)” value [1] was 4% and 6% and the “Population Healthy Nuclei (%)” value [1] was 78%. For the same compound, the “Population Hoechst High Intensity Objects (%)” value [1] was 0%, the “Population Membrane Permeable-Phenotype (%)” value [1] was 24% and 17% and the “Population Normal (%)” value [1] was 100% and 99%. For the same compound, the “Population Pyknosed Nuclei (%)” value [1] was 16% and 15%, the “Population Tubulin-Different-Phenotype (%)” value [1] was 33% and 43% and the “Population Apoptotic (%)” value [2] was 78% and 61%. The “Population Fragmented Nuclei (%)” value [2] was 9% and 23%, the “Population Healthy Nuclei (%)” value [2] was 64% and 47% and the “Population Hoechst High Intensity Objects (%)” value [2] was 2% and 0%. For the same compound, the “Population Membrane Permeable-Phenotype (%)” value [2] was 55% and 27%, the “Population Mitochondria Different-Phenotype (%)” value [2] was 69% and 72% and the “Population Mitotic Cells (%)” value [2] was 22% and 38%. The “Population Normal (%)” value [2] was 97% and 100%, the “Population Pyknosed Nuclei (%)” value [2] was 26% and 28% and the “Population Tubulin-Different-Phenotype (%)” value [2] was 97% and 95%. For the same compound, the “Population Apoptotic (%)” value [3] was 100% and 78%, the “Population Fragmented Nuclei (%)” value [3] was 9% and 4% and the “Population Healthy Nuclei (%)” value [3] was 84% and 76%. For the same compound, the “Population Hoechst High Intensity Objects (%)” value [3] was 0%, the “Population Membrane Permeable-Phenotype (%)” value [3] was 14% and 23% and the “Population Mitotic Cells (%)” value [3] was 0% and 21%. For the same compound, the “Population Normal (%)” value [3] was 100% and 99%, the “Population Pyknosed Nuclei (%)” value [3] was 6% and 18% and the “Population Tubulin-Different-Phenotype (%)” value [3] was 33% and 46%. The “Population Apoptotic (%)” value [4] was 78% and 81%, the “Population Fragmented Nuclei (%)” value [4] was 8% and 5% and the “Population Healthy Nuclei (%)” value [4] was 41% and 52%. The “Population Hoechst High Intensity Objects (%)” value [4] was 4% and 0%, the “Population Membrane Permeable-Phenotype (%)” value [4] was 52% and 83% and the “Population Mitochondria Different-Phenotype (%)” value [4] was 84% and 67%. The “Population Mitotic Cells (%)” value [4] was 21% and 18%, the “Population Normal (%)” value [4] was 95% and 99% and the “Population Pyknosed Nuclei (%)” value [4] was 50% and 41%. For the same compound, the “Population Tubulin-Different-Phenotype (%)” value [4] was 100% and 98%, the “Population Apoptotic (%)” value [5] was 95% and 75% and the “Population Healthy Nuclei (%)” value [5] was 60% and 55%. For the same compound, the “Population Hoechst High Intensity Objects (%)” value [5] was 0%, the “Population Membrane Permeable-Phenotype (%)” value [5] was 33% and 19% and the “Population Normal (%)” value [5] was 100%. For the same compound, the “Population Pyknosed Nuclei (%)” value [5] was 31% and 21%, the “Population Tubulin-Different-Phenotype (%)” value [5] was 56% and 38% and the “Population Apoptotic (%)” value [6] was 100% and 95%. For the same compound, the “Population Fragmented Nuclei (%)” value [6] was 9% and 12%, the “Population Healthy Nuclei (%)” value [6] was 19% and 12% and the “Population Hoechst High Intensity Objects (%)” value [6] was 4%. The “Population Membrane Permeable-Phenotype (%)” value [6] was 100% and 95%, the “Population Mitochondria Different-Phenotype (%)” value [6] was 50% and 70% and the “Population Mitotic Cells (%)” value [6] was 0% and 4%. The “Population Normal (%)” value [6] was 95%, the “Population Pyknosed Nuclei (%)” value [6] was 70% and 74% and the “Population Tubulin-Different-Phenotype (%)” value [6] was 100% and 95%.

With `CN1CCN(c2ccc(-n3cc(-c4ccncc4OCC4CCNCC4)cn3)cc2)CC1` the “Population Apoptotic (%)” value [1] was 100% and 71%, the “Population Healthy Nuclei (%)” value [1] was 63% and 82% and the “Population Hoechst High Intensity Objects (%)” value [1] was 0%. The “Population Membrane Permeable-Phenotype (%)” value [1] was 6% and 1%, the “Population Mitochondria Different-Phenotype (%)” value [1] was 3% and 2% and the “Population Normal (%)” value [1] was 100%. For the same compound, the “Population Pyknosed Nuclei (%)” value [1] was 2% and 10%, the “Population Tubulin-Different-Phenotype (%)” value [1] was 75% and 77% and the “Population Apoptotic (%)” value [2] was 80%. The “Population Healthy Nuclei (%)” value [2] was 48% and 67%, the “Population Hoechst High Intensity Objects (%)” value [2] was 1% and 0% and the “Population Membrane Permeable-Phenotype (%)” value [2] was 0% and 5%. For the same compound, the “Population Mitochondria Different-Phenotype (%)” value [2] was 7% and 16%, the “Population Mitotic Cells (%)” value [2] was 20% and 19% and the “Population Normal (%)” value [2] was 98% and 99%. For the same compound, the “Population Pyknosed Nuclei (%)” value [2] was 17% and 22%, the “Population Tubulin-Different-Phenotype (%)” value [2] was 21% and 36% and the “Population Apoptotic (%)” value [3] was 100% and 78%. For the same compound, the “Population Healthy Nuclei (%)” value [3] was 69% and 84%, the “Population Hoechst High Intensity Objects (%)” value [3] was 0% and the “Population Membrane Permeable-Phenotype (%)” value [3] was 4% and 1%. For the same compound, the “Population Mitochondria Different-Phenotype (%)” value [3] was 2% and 1%, the “Population Mitotic Cells (%)” value [3] was 0% and 21% and the “Population Normal (%)” value [3] was 100%. The “Population Pyknosed Nuclei (%)” value [3] was 3% and 11%, the “Population Tubulin-Different-Phenotype (%)” value [3] was 72% and 85% and the “Population Apoptotic (%)” value [4] was 76% and 88%. For the same compound, the “Population Fragmented Nuclei (%)” value [4] was 34% and 12%, the “Population Healthy Nuclei (%)” value [4] was 25% and 32% and the “Population Hoechst High Intensity Objects (%)” value [4] was 1% and 0%. For the same compound, the “Population Membrane Permeable-Phenotype (%)” value [4] was 6% and 8%, the “Population Mitochondria Different-Phenotype (%)” value [4] was 18% and 26% and the “Population Mitotic Cells (%)” value [4] was 24% and 11%. The “Population Normal (%)” value [4] was 98% and 100%, the “Population Pyknosed Nuclei (%)” value [4] was 39% and 55% and the “Population Tubulin-Different-Phenotype (%)” value [4] was 31% and 48%. For the same compound, the “Population Apoptotic (%)” value [5] was 54% and 86%, the “Population Healthy Nuclei (%)” value [5] was 51% and 86% and the “Population Hoechst High Intensity Objects (%)” value [5] was 0%. For the same compound, the “Population Membrane Permeable-Phenotype (%)” value [5] was 5% and 0%, the “Population Mitochondria Different-Phenotype (%)” value [5] was 1% and the “Population Normal (%)” value [5] was 100%. The “Population Pyknosed Nuclei (%)” value [5] was 10% and 9%, the “Population Tubulin-Different-Phenotype (%)” value [5] was 78% and 88% and the “Population Apoptotic (%)” value [6] was 90%. For the same compound, the “Population Healthy Nuclei (%)” value [6] was 13% and 21%, the “Population Hoechst High Intensity Objects (%)” value [6] was 0% and 1% and the “Population Membrane Permeable-Phenotype (%)” value [6] was 55% and 60%. The “Population Mitochondria Different-Phenotype (%)” value [6] was 55% and 60%, the “Population Mitotic Cells (%)” value [6] was 9% and the “Population Normal (%)” value [6] was 100% and 98%. The “Population Pyknosed Nuclei (%)” value [6] was 44% and 69%, the “Population Tubulin-Different-Phenotype (%)” value [6] was 88% and 65% and the “Total Cell Count” value [6] was 69 and 181.
